Scp-1 inhibitor – Scp-1 phosphatase inhibitors, primary screen, biochemical, colorimetric, uHTS; Recombinant Scp1, phosphopeptide, malachite green phosphate absorbance; inhibition, % at 20 µM; 340,000 tested, 0.88% active; AID 493091, 2011;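 active means inhibition above about 50% at 20 µM, limit read from the data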;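 further: plate controls were DMSO wells with enzyme for no effect and wells lacking enzyme for full effect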
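System: SCP-1 catalytic domain; Reagent: Phospho 17-mer peptide substrate; Doses: one concentration, 20 µM, with 1.0% DMSO; Incubation: 45 min room-temperature reaction, 5 min colour, 30 min stabiliser; Signal: Phosphate-binding colour reagent, absorbance read at 630 nm.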
LMPTP inh – LMPTP phosphatase inhibitors, primary screen, biochemical, fluorescence intensity, uHTS. Low molecular weight phosphotyrosine protein phosphatase (Homo sapiens), P24666. recombinant LMPTP-A, OMFP fluorogenic substrate. inhibition, % at 20 µM. 360,000 tested, 0.22% active;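 active means compounds that cut the enzyme signal by at least half of the control window in the single-dose screen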;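 further: plate controls were DMSO wells with enzyme plus substrate for no effect and substrate without enzyme for full effect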
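Test system – LMPTP-A phosphatase enzyme · Quantity – 0.625 nM LMPTP-A final · Reagent – OMFP substrate, 400 µM final · Dosing – one test concentration per compound, 20 µM, with 3% DMSO overall · Timing – 50 min enzyme reaction at room temperature, protected from light · Detection – fluorescence intensity · Controls – substrate-only low control, DMSO enzyme-plus-substrate high control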
DNMT1 block – human DNMT1 methyltransferase inhibitors, primary screen, biochemical, molecular beacon, fluorescence, HinP1I cleavage, uHTS; DNA (cytosine-5)-methyltransferase 1 (Homo sapiens), P26358; inhibition (reported as % activation of signal), % at 10 µM; 360,000 tested, 0.83% active; in the data active means inhibition above about 50%
NadD inh – inhibitors of S. aureus NadD, primary screen, biochemical, colorimetric, uHTS; Nicotinate-nucleotide adenylyltransferase NadD (Staphylococcus aureus N315); purified NadD enzyme, colorimetric absorbance read-out; AID 602399, 2012; 360,000 tested, 0.78% active; inhibition, % at 20 µM; in the data active means inhibition above about 26%
STEP inh – STEP phosphatase inhibitors, primary screen, biochemical, fluorescence intensity, uHTS. Tyrosine-protein phosphatase non-receptor type 5 (Homo sapiens), P54829. recombinant STEP, OMFP fluorogenic substrate. inhibition, % at 20 µM. 360,000 tested, 0.25% active;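 active means inhibition at 20 µM, scaled per plate between control wells, above about 37%, limit read from the data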;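 further: 0% = DMSO with enzyme and substrate and 100% = substrate only without enzyme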
Target sequence (P54829 whole entry, looked up): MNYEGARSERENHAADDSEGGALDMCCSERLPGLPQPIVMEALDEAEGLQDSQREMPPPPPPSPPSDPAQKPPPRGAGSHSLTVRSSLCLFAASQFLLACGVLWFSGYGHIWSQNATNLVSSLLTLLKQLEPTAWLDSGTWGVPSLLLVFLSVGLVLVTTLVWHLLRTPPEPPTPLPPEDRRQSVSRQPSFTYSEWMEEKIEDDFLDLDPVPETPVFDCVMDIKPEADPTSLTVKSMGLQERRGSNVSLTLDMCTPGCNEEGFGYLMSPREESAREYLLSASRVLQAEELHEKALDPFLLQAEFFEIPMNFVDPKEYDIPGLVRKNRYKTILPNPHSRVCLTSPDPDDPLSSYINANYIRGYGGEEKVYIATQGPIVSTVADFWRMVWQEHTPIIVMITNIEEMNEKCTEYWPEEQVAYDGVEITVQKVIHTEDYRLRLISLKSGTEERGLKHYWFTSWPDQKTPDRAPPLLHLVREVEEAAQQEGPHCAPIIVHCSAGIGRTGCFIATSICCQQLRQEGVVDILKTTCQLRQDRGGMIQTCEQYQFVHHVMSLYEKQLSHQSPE
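System: STEP phosphatase, cell-free reaction; Buffer or medium: Bis-Tris pH 6.0 buffer with DTT, detergent; Incubation: 20 min at room temperature, dark; Measured by: fluorescence, 480/540 nm.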
SUMO1-SIM PPI – modulators of SUMO1 protein-protein interactions, primary screen, biochemical, uHTS | SUMO1 binding to a labelled peptide, TR-FRET, 1 h | inhibition, % at 20 µM | 360,000 tested, 0.33% active | AID 602429, 2012; in the data active means inhibition above about 37%
Target sequence (P63165 whole entry, looked up): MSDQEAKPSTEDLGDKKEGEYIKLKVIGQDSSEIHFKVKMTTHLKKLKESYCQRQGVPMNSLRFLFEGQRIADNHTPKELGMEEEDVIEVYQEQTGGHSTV
NadD inh conf – inhibitors of S. aureus NadD, confirmation, biochemical, colorimetric, single concentration | 2,000 tested, 13% active | shares compounds with NadD inh | purified S. aureus NadD, colorimetric enzyme assay | inhibition, % at 20 µM; in the data active means inhibition mostly above about 42%, no sharp cut-off; inactive means mostly below about 42%
* marks the source's active call; other numbers are inactive results; . = not tested or not shown. Most compounds without a hit are left out; they make up all but 2.4% or so of the library.

SMILES	Scp-1 inhibitor	LMPTP inh	DNMT1 block	NadD inh	STEP inh	SUMO1-SIM PPI	NadD inh conf
O=C(Nc1ccc(S(=O)(=O)Nc2ncccn2)cc1)c1nn(Cc2ccccc2)c(=O)c2ccccc12	-22.1	0.5	-1.4	33.6*	-1.0	0.4	35.4
COCCNC(=S)NC(=O)c1ccc(C(C)(C)C)cc1	-8.5	1.3	-2.4	-7.6	1.0	-2.9	.
CC(=O)Nc1nc(-c2ccc([N+](=O)[O-])cc2)cs1	-10.5	18.6	4.2	-1.4	0.1	0.2	.
CCn1c(COc2ccc(=O)n(-c3ccccc3)n2)n[nH]c1=S	-4.0	-4.3	-1.0	-5.3	-3.3	-4.8	.
Nc1nc(N)c(C=Nc2ccc(Br)cc2)c(Nc2ccc(Br)cc2)n1	0.9	1.0	-20.1	35.6*	-9.1	-5.1	-4.7
O=C(NC(=S)Nc1nc(-c2cccc([N+](=O)[O-])c2)cs1)c1cc(Cl)ccc1Cl	1.9	0.8	-0.3	30.4*	0.4	-4.5	7.8
COc1ccccc1NC(=O)COC(=O)c1ccc(S(=O)(=O)NCc2ccco2)cc1	10.5	1.4	8.0	-2.5	-1.6	1.0	.
Cc1c(C(=O)Nc2ccc(S(N)(=O)=O)cc2)oc2ccc(Cl)cc12	-11.0	-0.5	16.5	8.9	1.2	-1.1	.
Cc1ccc(S(=O)(=O)C=CS(=O)(=O)c2ccc(C)cc2)cc1	.	-1.0	7.2	2.7	-0.2	3.7	.
CCOc1ccc(CCN2C(=O)C(=O)N([C@@H](Cc3ccc(O)cc3)CN3CCC[C@H]3CN3C(=O)C(=O)NC[C@@H]3Cc3ccccc3)C[C@@H]2Cc2ccc(O)cc2)cc1	.	21.7	.	30.3*	.	23.9	31.8
N#CCOc1ccccc1/C=N/n1nnnc1N	-11.7	-3.2	-0.1	-1.2	-1.3	-2.7	.
Nc1nc2c(Br)ccc(Br)c2cc1C(=O)NCc1cccc2ccccc12	.	2.2	.	41.1*	.	-5.4	4.3
S=C1Cc2ccccc2N1	-7.4	48.2	83.3*	30.7*	21.1	76.6*	38.9
Nc1nonc1-n1nnc(C(=O)N/N=C/c2ccc(OCc3ccccc3)cc2)c1CNc1ccccc1	-5.3	0.4	1.9	39.2*	-0.6	2.9	0.6
O=c1oc2ccc3ccccc3c2cc1-c1nnc(-c2cccs2)o1	-6.3	6.8	1.1	49.7*	2.3	20.4	9.8
NC(=O)/C(=N\OC(=O)c1ccco1)c1nc(-c2ccc(Br)cc2)cs1	-4.4	3.6	3.3	30.3*	3.0	6.1	48.9*
O=C(C[C@H]1C[C@H](C(=O)N2CCCCC2)[C@@]2(CCc3ccccc3)c3[nH]c4ccc(Cl)cc4c3CCN2C1=O)NCCCn1ccnc1	1.3	-3.0	-11.8	30.6*	1.6	-12.5	0.8
CC1(C)Cc2c(C#N)c(N3CCN(C(=O)c4ccccc4Cl)CC3)nc(-c3ccco3)c2CS1	-7.6	2.8	19.9	34.3*	3.4	7.0	1.0
Cc1ccc2nc3c(cc(S(=O)(=O)c4ccccc4)c(=N)n3C3CCCC3)c(=O)n2c1	-5.2	2.7	0.1	0.3	1.2	4.1	.
Cc1cc(SCC(=O)c2cccc([N+](=O)[O-])c2)nc(=O)[nH]1	3.1	7.2	6.7	33.1*	10.5	-21.8	34.4
COc1ccc(Cc2c(C3CCCCC3)nc3c(Cl)cc(C(F)(F)F)cn23)c(C)c1	.	-0.2	.	31.4*	.	-1.1	13.3
ON=C1CCCC2CCCCC12 (stereo unspecified)	-5.0	-0.9	4.0	-4.9	-0.1	1.4	.
CN(C)c1ccc(/C=N/NC(=O)c2nnn(-c3nonc3N)c2CN(C)c2ccccc2)cc1	10.3	2.3	2.1	37.4*	-1.4	0.5	37.6
COc1ccc(NC(=O)CCC(=O)c2ccc(-c3ccccc3)cc2)cc1	1.1	0.7	8.4	4.1	8.1	1.1	.
CCN(CC)S(=O)(=O)c1cccc(NC(=O)C2SC(=Nc3ccc(C)cc3C)C(C(=O)NCC3CCCO3)=C2N)c1 (stereo unspecified)	-2.2	3.5	-14.8	36.8*	-1.8	-3.2	27.7
SMILES	Scp-1 inhibitor	LMPTP inh	DNMT1 block	NadD inh	STEP inh	SUMO1-SIM PPI	NadD inh conf
COc1ccc(C(=O)Nc2c(-c3cccs3)c(=O)c3ccccc3n2C)cc1	-11.4	-1.1	-1.6	-6.0	-1.8	5.6	.
CCC(=O)Nc1ccccc1C(=O)OCC(=O)Nc1ccc(S(N)(=O)=O)cc1	-2.7	-0.7	-1.3	-4.0	3.4	4.2	.
COc1cc(C(=O)NCC(=O)NC(C)c2ccc(-n3ccnc3)cc2)cc(OC)c1OC (stereo unspecified)	-1.9	-0.5	2.3	-1.0	2.1	12.1	.
N=c1c(S(=O)(=O)c2ccccc2)cc2c(=O)n3ccccc3nc2n1Cc1cccnc1	-0.8	0.9	-1.3	5.4	2.2	-25.9	.
CCc1ccc(S(=O)(=O)/N=C2\C=C(NS(=O)(=O)c3ccccc3)C(=O)c3ccccc32)cc1	-3.7	1.6	-13.9	27.2	1.2	-3.1	.
CC1C(=O)NN=C1C(=O)N/N=C\c1ccc(O)cc1O (stereo unspecified)	-7.6	-0.4	-2.1	4.6	-2.5	2.3	.
NS(=O)(=O)c1ccc(CCNC(=O)CN2CCN(Cc3cccc(C(F)(F)F)c3)CC2)cc1	3.5	1.8	1.9	-9.1	-1.3	1.9	.
O=C(Nc1nc2ccc(F)cc2s1)C1CCN(S(=O)(=O)c2cc([N+](=O)[O-])ccc2Cl)CC1	55.0*	3.1	26.9	35.5*	2.4	0.5	12.5
CC1Cc2ccccc2N1C(=O)COC(=O)c1cccc(Br)c1 (stereo unspecified)	-9.3	2.3	-8.4	-7.0	-0.3	7.0	.
CCN(C(=O)C12CC3CC(CC(C3)C1)C2)C1CCS(=O)(=O)C1 (stereo unspecified)	-6.1	-0.7	1.6	-1.2	1.2	0.0	.
COc1cccc(/C=N/NC(=O)CCc2n[nH]c(=O)[nH]c2=O)c1O	-6.7	-1.4	4.5	-5.4	-0.8	-0.4	.

Screening data deposited in PubChem BioAssay by Sanford-Burnham Center for Chemical Genomics.
